Three compounds from ChEMBL document CHEMBL1212710, “A small molecule that binds Hedgehog and blocks its signaling in human cells” (Nat Chem Biol, 2009) can be followed below.

The term Kd denotes the constant that tells how readily two partners part at equilibrium.

The target of data set [1] is Sonic hedgehog protein (Mus musculus) (UniProt Q62226). The data set can be described thus: Inhibition of Shh in MEF deficient in ptch1 gene assessed as beta-galactosidase activity at 6.6 uM after 30 hrs by luminometry.
The target is the same in data set [2]. The data set can be described thus: Inhibition of N-palmitoylated Shh in mouse Shh Light2 cells at 6.25 uM after 30 hrs by firefly luciferase reporter gene assay. The data set is classed as functional, cell-based. The conditions noted are these: Shh Light II. In outline:
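Shh-LIGHT2 (NIH3T3 carrying Gli-luciferase reporter) grown to confluence over about 5-7 days in DMEM, 10% calf serum, G-418 and Zeocin at 37 °C. Treated in DMEM with 0.5% calf serum for 30 h. Readout by luminescence with Bright-Glo. Parallel identically treated wells read with CellTiter-Glo after 10 min at room temperature.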
A general note: A reporter such as luciferase makes a cellular process visible.

Data set [3] has the same target. The data set can be described thus: Inhibition of N-palmitoylated Shh in mouse Shh Light2 cells after 30 hrs by firefly luciferase reporter gene assay. The data set is classed as functional, cell-based. The settings on record: Shh Light II. In outline:
(§1)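 Shh-LIGHT2 (NIH3T3 with Gli-luciferase) cultured in DMEM/10% calf serum with G-418 and Zeocin, grown to confluence (~5–7 days); compounds added in DMEM with 0.5% calf serum, 30 h at 37 °C; pathway activity read as luminescence with Bright-Glo reagent.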

Data set [4] addresses T1, Sonic hedgehog protein (Homo sapiens, UniProt Q15465). Kind of data set: Binding affinity to N-terminal Shh by surface plasmon resonance assay. In outline:
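SPR (Biacore T100) at 25 °C; ShhN amine-coupled to CM4 chip at 10 µg/mL in 10 mM sodium acetate pH 5.5 (1000–1200 RU), underivatized reference surface. Running/sample buffer 0.01 M HEPES pH 7.4, 0.15 M NaCl, 0.05% P20, 5% DMSO; compounds serially diluted 0.78–25 µM, 2 min injections at 80 µL/min; double referencing plus DMSO solvent correction.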
For orientation: In SPR one partner is held on a chip, and binding of the other changes the refractive index at the surface.

The nature of data set [5]: Cytotoxicity against mouse Shh Light2 cells assessed as cell viability. The conditions noted are these: shh light ii. The data set is classed as cell-based. The method, boiled down: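 Shh-LIGHT2 (NIH3T3 with Gli-luciferase) grown in DMEM/10% calf serum with G-418 and Zeocin, plated and grown to confluence (~5–7 days); treated in DMEM with 0.5% calf serum for 30 h at 37 °C; viability read by CellTiter-Glo luminescence after 10 min at room temperature.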

Data set [6] deals with T1, Sonic hedgehog protein. The data set can be described thus: Inhibition of N-terminal N-palmitoylated Shh-mediated Gli1 transcription in human keratinocytes after 30 hrs by real-time quantitative PCR analysis. The class given is cell-based.
For data set [7], the target named is T1, Sonic hedgehog protein. The data set can be described thus: Inhibition of N-terminal N-palmitoylated Shh-mediated Gli1 transcription in human keratinocytes after 30 hrs by real-time quantitative PCR analysis in presence of 3.6 uM Smo agonist purmorphamine. The data set is classed as functional, cell-based.
In data set [8] the target is T1, Sonic hedgehog protein. Kind of data set: Inhibition of Shh-mediated Gli2 mRNA transcription in human synthetic skin by real-time quantitative PCR analysis.
The target of data set [9] is Sonic hedgehog protein (Mus musculus) (UniProt Q62226). Kind of data set: Inhibition of N-palmitoylated Shh in mouse Shh Light2 cells at 6.3 to 50 uM after 30 hrs by firefly luciferase reporter assay in presence of 100 nM Smo agonist SAG. The class given is functional, cell-based. The settings on record: Shh Light II. The method, boiled down:
as §1

In data set [10] the target is T1, Sonic hedgehog protein. The data set can be described thus: Inhibition of N-terminal N-palmitoylated Shh-mediated Gli2 transcription in human keratinocytes at 100 uM after 30 hrs by real-time quantitative PCR analysis. The class given is cell-based.
Data set [11] concerns the target Smoothened homolog (Mus musculus) (UniProt P56726). The data set can be described thus: Displacement of BODIPY-cyclopamine from Smo expressed in HEK293T cells after 30 mins. The settings on record: HEK-293T.
For data set [12], the target named is T1, Sonic hedgehog protein. The data set can be described thus: Inhibition of Shh-mediated Gli1 mRNA transcription in human synthetic skin by real-time quantitative PCR analysis.
The target of data set [13] is Sonic hedgehog protein (Mus musculus) (UniProt Q62226). Kind of data set: Inhibition of Shh in MEF deficient in ptch1 gene assessed as beta-galactosidase activity at 1.56 to 25 uM after 30 mins by luminometry. The conditions noted are these: in the assay text read “30 hrs” for “30 mins”. The method, boiled down:
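Ptc1−/− mouse embryonic fibroblasts carrying β-galactosidase construct, grown in DMEM/10% FBS to confluence (3–4 days, 37 °C); compounds in DMEM/0.5% FBS for 30 h; Beta-Glo reagent added with 30 min gentle agitation at room temperature, then luminescence read.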

Data set [14] has the same target. The data set can be described thus: Inhibition of N-palmitoylated Shh in mouse Shh Light2 cells at > 30 uM after 30 hrs by firefly luciferase reporter gene assay. The class given is functional, cell-based. The settings on record: Shh Light II. In outline: as §1
Data set [15] has as its target T1, Sonic hedgehog protein. The data set can be described thus: Inhibition of N-terminal N-palmitoylated Shh-mediated Gli1 transcription in human keratinocytes after 30 hrs by real-time quantitative PCR analysis in presence of 100 nM Smo agonist SAG. The class given is functional, cell-based.
For data set [16], the target named is Sonic hedgehog protein (Mus musculus) (UniProt Q62226). Kind of data set: Inhibition of N-terminal Shh-induced differentiation in mouse C3H10T1/2 cells assessed as inhibition of alkaline phosphatase induction in presence of 3.6 uM purmorphamine. The conditions noted are these: C3H 10T1/2. The data set is classed as cell-based.
Data set [17] shares this target. Kind of data set: Inhibition of N-palmitoylated Shh in mouse Shh Light2 cells at 6.3 to 50 uM after 30 hrs by firefly luciferase reporter assay in presence of 3.6 uM Smo agonist purmorphamine. The conditions noted are these: Shh Light II. The data set is classed as functional, cell-based. The method, boiled down:
as §1

Data set [18] addresses T1, Sonic hedgehog protein. The data set can be described thus: Inhibition of N-terminal N-palmitoylated Shh-mediated Gli2 transcription in human keratinocytes after 30 hrs by real-time quantitative PCR analysis in presence of 3.6 uM Smo agonist purmorphamine. The class given is functional, cell-based.
Data set [19] addresses T1, Sonic hedgehog protein. Kind of data set: Inhibition of N-terminal N-palmitoylated Shh-mediated Gli2 transcription in human keratinocytes after 30 hrs by real-time quantitative PCR analysis in presence of 100 nM Smo agonist SAG. The data set is classed as functional, cell-based.
The target in data set [20] is Sonic hedgehog protein (Mus musculus) (UniProt Q62226). Kind of data set: Inhibition of N-terminal Shh-induced differentiation in mouse C3H10T1/2 cells assessed as inhibition of alkaline phosphatase induction. The class given is cell-based. The conditions noted are these: C3H 10T1/2.

Active and inactive are the calls of the source. The calls are words filed in the database; no cut-off is given here.

T1 sequence (Q15465 24-197 limits assumed): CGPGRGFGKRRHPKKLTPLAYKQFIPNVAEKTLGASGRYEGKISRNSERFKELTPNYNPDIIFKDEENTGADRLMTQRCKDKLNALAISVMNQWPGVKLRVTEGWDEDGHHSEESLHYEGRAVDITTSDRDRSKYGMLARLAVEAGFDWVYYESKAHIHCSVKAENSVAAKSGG
Chain of Smoothened homolog (Mus musculus) (P56726 whole entry, looked up): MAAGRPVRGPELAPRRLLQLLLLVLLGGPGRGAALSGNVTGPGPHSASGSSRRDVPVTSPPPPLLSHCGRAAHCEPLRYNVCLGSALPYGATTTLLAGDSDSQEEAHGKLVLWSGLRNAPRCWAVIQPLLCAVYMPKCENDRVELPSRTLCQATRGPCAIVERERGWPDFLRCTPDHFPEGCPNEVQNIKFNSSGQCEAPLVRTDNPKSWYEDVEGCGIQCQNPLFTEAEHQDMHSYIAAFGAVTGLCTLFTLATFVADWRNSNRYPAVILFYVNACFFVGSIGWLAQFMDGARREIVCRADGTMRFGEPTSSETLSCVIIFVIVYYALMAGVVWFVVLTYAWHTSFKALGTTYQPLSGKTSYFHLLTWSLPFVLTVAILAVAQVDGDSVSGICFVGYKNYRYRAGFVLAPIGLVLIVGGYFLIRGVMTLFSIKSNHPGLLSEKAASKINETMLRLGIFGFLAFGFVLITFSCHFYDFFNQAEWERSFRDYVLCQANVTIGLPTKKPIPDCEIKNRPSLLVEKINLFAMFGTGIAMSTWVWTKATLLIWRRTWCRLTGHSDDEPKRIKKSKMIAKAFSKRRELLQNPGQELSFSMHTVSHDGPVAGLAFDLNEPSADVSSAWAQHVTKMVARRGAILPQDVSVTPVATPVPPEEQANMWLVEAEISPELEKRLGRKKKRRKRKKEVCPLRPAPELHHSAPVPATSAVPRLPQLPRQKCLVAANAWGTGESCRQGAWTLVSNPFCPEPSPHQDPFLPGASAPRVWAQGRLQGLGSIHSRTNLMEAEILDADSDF

On to `CC1=C2C[C@H]3[C@@H](CC=C4C[C@@H](O)CC[C@@]43C)[C@@H]2CC[C@]12O[C@@H]1C[C@H](C)CN[C@H]1[C@H]2C`, for which the inhibition result in data set [1] and in [2] was “Active” in each case.
As for `C[C@H]1COC(=O)[C@@H](N)CC/C=C/C[C@@H](CC(=O)N(CCO)Cc2ccccc2)C(=O)N1`, the inhibition entry in data set [3] was “Active”. Further, the Activity result is “Dose-dependent effect” on Sonic hedgehog protein [4] and “Non-toxic” in data set [5].
Consider `O=C(C[C@@H]1C/C=C/CCC(=O)O[C@H](c2ccccc2)CNC1=O)NCc1ccc(Cl)cc1` [ROBOTNIKININ], for which the inhibition entry (at Sonic hedgehog protein [6]; at Sonic hedgehog protein [8]; in data set [9]; at Sonic hedgehog protein [10]; on Sonic hedgehog protein [12]; in data set [14]) was “Active” in each case. Besides, the inhibition entry in data set [17] and in data set [20] was “Active” each time. Also, the inhibition entry in [3] was “Dose-dependent effect”. In addition, the outcome (on Sonic hedgehog protein [7]; in data set [11]; on Sonic hedgehog protein [15]; at Sonic hedgehog protein [18]; at Sonic hedgehog protein [19]) was inactive. At Sonic hedgehog protein [4], this compound returned a Kd of 3.1 µM. Also, the inhibition result in [13] and in data set [16] was “inactive” in each case. Besides, the Activity result in data set [5] is on record as “Non-toxic”.
